Experimental data published in ChEMBL document CHEMBL5150043, “Discovery of Anthranilic Acid Derivatives as Difluoromethylornithine Adjunct Agents That Inhibit Far Upstream Element Binding Protein 1 (FUBP1) Function” (J Med Chem, 2022).

How the values were obtained:
CHO-K1 [1] = experiment: Cytotoxicity against chinese hamster CHO-K1 cells assessed as decrease in cell viability measured after 48 hrs by ATPlite assay; format: toxicity, cell-based, Cricetulus griseus; details: cho-k1, 48 h
Summary of the method: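 CHO-K1 cells dosed alone in 384-well format in parallel with Assays 1 and 2; MTC taken as highest concentration giving ≥90% relative growth versus untreated control; typical error ±10% (n = 3).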

CHO-K1 [2] = experiment: Inhibition of spermidine uptake in chinese hamster CHO-K1 cells assessed as decrease in cell growth by measuring cellular ATP content measured after 48 hrs in presence of DFMO and spermidine by ATPlite assay; details: Cricetulus griseus, CHO-K1, 48 h
[3] = Inhibition of spermidine uptake chinese hamster CHO-K1 cells assessed as decrease in cell growth by measuring cellular ATP content measured after 48 hrs in presence of DFMO and spermidine by ATPlite assay; format: functional, cell-based; details: Cricetulus griseus, CHO-K1, 48 h
L3.6pl [4] = experiment: Cytotoxicity against human L3.6pl cells assessed as cell viability measured after 72 hrs by ATPlite assay; format: toxicity, cell-based
Summary of the method: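 L3.6pl human pancreatic cancer cells in 96-well format were exposed to compound alone for 72 h. Growth was expressed relative to an untreated control. MTC is the highest concentration with relative growth still >90%. […] Data come from two or more experiments, each run in triplicate (n ≥ 6).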

[5] = Cytotoxicity against human L3.6pl cells assessed as inhibition of cell growth measured after 72 hrs by ATPlite assay; format: toxicity, cell-based
L3.6pl [6] = experiment: Inhibition of polyamine uptake in human L3.6pl cells assessed as inhibition of Ant44-induced toxicity by measuring cellular ATP content at MTC measured after 72 hrs in presence of Ant44 by ATPlite assay; format: functional
Summary of the method: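 L3.6pl cells, Ant44 challenge over 72 h, compound dosed up to its MTC; ECx = percentage effect at the MTC on scale from Ant44-only (50% growth) to untreated (100%); average of ≥2 experiments in triplicate (n ≥ 6).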

[7] = Inhibition of spermidine uptake in human L3.6pl cells assessed as inhibition of cell growth by measuring cellular ATP content at MTC measured after 72 hrs in presence of DFMO and spermidine by ATPlite assay; format: functional
Summary of the method: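 L3.6pl cells with DFMO and spermidine over 72 h, compound dosed up to its MTC; ECx = percentage effect at the MTC on scale between DFMO-only (50%) and DFMO + Spd (100%) controls; average of ≥2 experiments in triplicate (n ≥ 6).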

SMILES | MTC (CHO-K1 [1]) [µM] | EC50 (CHO-K1 [2]) [µM] | EC50 [3] [µM] | MTC (L3.6pl [4]) [µM] | IC50 at 72 h [5] [µM] | inhibition (INH) (L3.6pl [6]) [%] | inhibition (INH) [7] [%]
COc1ccc(C(=O)Nc2ccc(N3CCN(c4cc(Cl)ccc4C)CC3)c(C(=O)O)c2)cc1 | 14 | 5 | – | – | – | – | –
COc1ccc(C(=O)Nc2ccc(N3CCN(c4cc(Cl)ccc4C)CC3)cc2C(=O)O)c(OC)c1 | > 40 | > 40 | > 40 | 40 | 61.6 | – | –
CCN(CC)C(=O)CN1CCN(c2ccc(NC(=O)c3ccc(OC)cc3)c(C(=O)O)c2)CC1 | 28 | > 40 | > 40 | – | – | – | –
COc1ccc(C(=O)Nc2ccc(N3CCC(c4cccc(C)c4)C3)cc2C(=O)O)cc1 (stereo not given) | > 40 | > 40 | > 40 | 25 | 39.9 | – | –
COc1ccc(C(=O)Nc2ccc(N3CCC(C(N)=O)CC3)cc2C(=O)O)cc1 | 22 | > 40 | > 40 | – | – | – | –
COc1ccccc1C(=O)Nc1ccc(N2CCC(c3ccccc3)CC2)cc1C(=O)O | > 40 | 21 | 18 | 9 | 46.3 | – | –
COc1ccccc1N1CCN(c2ccc(NC(=O)c3ccccc3-c3cccs3)cc2C(=O)O)CC1 | > 40 | 27 | > 40 | – | – | – | –
COC(=O)c1cc(N2CCN(c3cc(Cl)ccc3C)CC2)ccc1NC(=O)c1ccc(OC)cc1OC | > 40 | > 40 | > 40 | – | – | – | –
Cc1ccc(C)c(N2CCN(c3ccc(N4C(=O)CC(c5ccccc5)C4=O)cc3[N+](=O)[O-])CC2)c1 (stereo not given) | 32 | 27 | – | – | – | – | –
Cc1ccccc1CN1CCN(c2ccc(NC(=O)C(C)(C)C)cc2)CC1 | 2 | 2 | – | 10 | > 10 | 15 | 15
Cc1cccc(N2CCN(c3ccc(NC(=O)c4ccccc4Cl)c(C(=O)O)c3)CC2)c1C | 26 | 22 | – | – | – | – | –
COc1ccccc1C(=O)Nc1ccc(N2CCN(C(=O)c3ccccn3)CC2)cc1C(=O)O | > 40 | > 40 | > 40 | 10 | > 10 | – | –
COc1ccc(C(=O)Nc2ccc(N3CCN(c4ccc(C(C)=O)cc4)CC3)cc2C(=O)O)cc1 | 20 | 21 | > 40 | – | – | – | –
COc1ccc(C(=O)Nc2ccc(N3CCN(C4CCCCC4)CC3)cc2C(=O)O)cc1 | > 40 | > 40 | – | – | – | – | –
COc1ccc(N2CCN(c3ccc(NC(=O)C4CCCCC4)cc3C#N)CC2)cc1 | 17 | 23 | > 40 | – | – | – | –
COc1ccc(C(=O)Nc2ccc(N3CCCN(c4ncccn4)CC3)cc2C(=O)O)cc1 | > 40 | – | 12 | 25 | > 30 | – | –
Cc1ccccc1C(=O)Nc1ccc(N2CCN(c3cc(Cl)ccc3C)CC2)c(C(=O)O)c1 | > 40 | > 40 | > 40 | – | – | – | –
COc1ccccc1C(=O)Nc1ccc(N2CCN(Cc3ccccn3)CC2)cc1C(=O)O | > 40 | 10 | – | 10 | > 100 | – | –
COc1ccccc1N1CCN(c2ccc(NC(=O)c3ccccc3)cc2C(=O)O)CC1 | > 40 | > 40 | – | – | – | – | –
COCCNC(=O)CN1CCN(c2ccc(NC(=O)c3ccc(OC)cc3)c(C(=O)O)c2)CC1 | > 40 | > 40 | – | – | – | – | –
COc1ccccc1C(=O)Nc1ccc(N2CCC(Oc3ccccc3)CC2)cc1C(=O)O | > 40 | 19 | 32 | 10 | 38.6 | 35 | 45
Cc1cccc(N2CCN(c3ccc(NC(=O)c4cccc(Cl)c4)c(C(=O)O)c3)CC2)c1C | 10 | 8 | – | – | – | – | –
O=C(Nc1ccc(N2CCN(c3ccccn3)CC2)cc1C(=O)O)c1ccco1 | > 40 | > 40 | > 40 | 12 | > 50 | 41 | 31
CCOC(=O)N1CCN(c2ccc(NC(=O)c3ccc(OC)cc3)c(C(=O)O)c2)CC1 | 34 | > 40 | > 40 | – | – | – | –
COc1ccccc1C(=O)Nc1ccc(N2CCN(Cc3ccccc3)CC2)cc1C(=O)O | > 40 | > 40 | > 40 | 10 | > 10 | – | –
COc1ccc(C(=O)Nc2ccc(N3CCN(c4ccc(OC)cc4)CC3)cc2C(=O)O)cc1 | > 40 | > 40 | > 40 | – | – | – | –

SMILES | MTC (CHO-K1 [1]) [µM] | EC50 (CHO-K1 [2]) [µM] | EC50 [3] [µM] | MTC (L3.6pl [4]) [µM] | IC50 at 72 h [5] [µM] | inhibition (INH) (L3.6pl [6]) [%] | inhibition (INH) [7] [%]
COc1ccccc1C(=O)Nc1ccc(N2CCN(c3cc(Cl)ccc3C)CC2)cc1C(=O)O | 19 | 21 | 2 | 7 | 29.1 | – | –
Cc1cccc(N2CCN(c3ccc(NC(=O)c4ccccc4F)cc3C(=O)O)CC2C)c1 (stereo not given) | > 40 | > 40 | – | – | – | – | –
COc1ccc(C(=O)Nc2ccc(N3CCN(c4cccc(C)c4)CC3)cc2C(=O)O)cc1 | 22 | 16 | > 40 | – | – | – | –
COC(=O)c1cc(CN2CCN(c3ccccn3)CC2)ccc1NC(=O)c1ccccc1OC | > 20 | > 20 | > 20 | – | – | – | –
COc1ccccc1C(=O)Nc1ccc(N2CCN(c3ccccn3)CC2)cc1C(=O)O | 21 | – | 4 | 2 | > 100 | – | –
COc1ccccc1C(=O)Nc1ccc(N2CCN(c3ccccn3)CC2)cc1 | 14 | > 40 | > 40 | 10 | > 10 | – | –
COc1ccccc1C(=O)Nc1ccc(N2CCN(CCCc3ccccc3)CC2)cc1C(=O)O | > 40 | > 40 | > 40 | 10 | > 10 | – | –
COc1ccc(CC(=O)Nc2ccc(N3CCN(c4cc(Cl)ccc4C)CC3)cc2C(=O)O)cc1 | 24 | 25 | 32 | – | – | – | –
COc1ccccc1C(=O)Nc1ccc(N2CCN(c3cccc(C)c3C)CC2)cc1C(=O)O | 28 | 23 | 2 | 8 | 22.9 | – | –
COc1ccc(C(=O)Nc2ccc(N3CCN(c4cccc(Cl)c4)CC3)cc2C(=O)O)cc1 | 20 | 17 | – | – | – | – | –
CCOc1ccccc1N1CCN(c2ccc(NC(=O)c3ccc(OC)cc3)c(C(=O)O)c2)CC1 | 37 | 20 | – | 10 | > 20 | – | –
COc1ccc(C(=O)Nc2ccc(N3CCN(c4ccccc4F)CC3)cc2C(=O)O)cc1 | 25 | 33 | – | – | – | – | –
COc1ccc(C(=O)Nc2ccc(N3CCC(N4CCCCC4)CC3)cc2C(=O)O)cc1 | > 40 | > 40 | – | – | – | – | –
O=C(Nc1ccc(N2CCN(C3CCCCC3)CC2)cc1C(=O)O)c1ccc(F)cc1 | > 40 | > 40 | – | – | – | – | –
COC(=O)c1cc(N2CCN(c3cc(Cl)ccc3C)CC2)ccc1NC(=O)c1ccccc1OC | > 40 | > 40 | > 40 | – | – | – | –
Cc1ccc(CC(=O)Nc2ccc(N3CCN(c4ccccc4Cl)CC3)cc2C(=O)O)cc1 | > 40 | 32 | 16 | – | – | – | –
O=C(Nc1ccc(N2CCN(c3ccccc3F)CC2)c(C(=O)O)c1)c1ccc(Cl)cc1 | > 40 | > 40 | – | – | – | – | –
COc1ccccc1N1CCN(c2ccc(N3C(=O)CCC3=O)cc2[N+](=O)[O-])CC1 | 27 | 30 | – | – | – | – | –
COC(=O)c1cc(N2CCN(c3cc(Cl)ccc3C)CC2)ccc1NC(=O)c1ccc(OC)cc1 | > 40 | > 40 | > 40 | – | – | – | –
COc1ccccc1N1CCN(c2ccc(NC(=O)c3ccccc3Cl)c(C(=O)O)c2)CC1 | 36 | 26 | 16 | – | – | – | –
Cc1ccc(C)c(N2CCN(c3ccc(NC(=O)c4ccc(Cl)cc4)cc3C(=O)O)CC2)c1 | > 40 | > 40 | – | – | – | – | –
Cc1ccc(C(=O)Nc2ccc(N3CCN(c4cc(Cl)ccc4C)CC3)c(C(=O)O)c2)cc1 | 12 | 5 | – | – | – | – | –
COc1ccc(C(=O)Nc2ccc(N3CCN(c4ccccc4)CC3)cc2C(=O)O)cc1 | 17 | 15 | > 40 | – | – | – | –
COc1ccc(C(=O)Nc2ccc(N3CCN(c4ccccc4Cl)CC3)cc2C(=O)O)cc1 | 28 | 27 | – | 90 | 125 | 27 | 2
COc1ccccc1C(=O)Nc1ccc(CN2CCN(c3ccccn3)CC2)cc1C(=O)O | > 40 | > 40 | > 40 | 10 | > 10 | – | –
